Screening results as filed in PubChem BioAssay.
FXN GAA850 act: frataxin GAA850 promoter activation; HEK293 lucGAA850 FXN promoter luciferase reporter, 24 h; percent of 10 µM SAHA response; activation, % at 6 µM; actives 0.56% (n = 360,000); AID 540364;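 active = activation above the average of all compounds screened plus 3 SD, cutoff fixed separately per campaign, cut at about 7.5% in these data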
V-ATPase pH: alters yeast V-ATPase proton transport; actives 0.37% (n = 350,000); response, % at 10 µM; S. cerevisiae, pHLuorin cytosolic pH fluorescence; in the data active = response mostly above about 7.3%, no sharp cut-off; inactive = mostly below about 5.4%; note: actives read high
HIV Env fusion: HIV envelope-mediated fusion inhibition; HeLa-JRFL Env/CEM21 cell fusion, luciferase; inhibition, % at 12.3 µM; actives 1.1% (n = 360,000); AID 651610;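 active = mean replicate inhibition score of at least 50 and every replicate individually at or above 50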
NR2E3 ag-1: NR2E3 (human) agonism | GST-NR2E3/biotin-RetCOR TR-FRET, 1536-well | inhibition of corepressor binding, % at 4.78 µM | Q9Y5X4 | actives 0.12% (n = 320,000) | AID 2300;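 active = percent inhibition above the cutoff of mean plus 3 SD of all tested compounds, set per screening campaign, cut at about 20% in these data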
Target sequence (Q9Y5X4 whole entry, looked up): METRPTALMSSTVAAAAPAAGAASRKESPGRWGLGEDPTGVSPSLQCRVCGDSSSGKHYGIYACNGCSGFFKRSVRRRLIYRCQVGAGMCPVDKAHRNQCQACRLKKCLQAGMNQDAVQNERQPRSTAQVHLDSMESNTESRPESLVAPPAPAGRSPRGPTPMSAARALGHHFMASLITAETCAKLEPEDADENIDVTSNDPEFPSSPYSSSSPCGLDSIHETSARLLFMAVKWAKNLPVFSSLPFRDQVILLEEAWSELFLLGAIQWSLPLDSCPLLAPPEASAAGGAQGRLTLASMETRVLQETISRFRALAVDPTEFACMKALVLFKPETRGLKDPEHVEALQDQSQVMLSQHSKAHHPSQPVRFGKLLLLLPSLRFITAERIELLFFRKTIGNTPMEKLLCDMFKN
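Assay system: NR2E3–RetCOR corepressor complex. Quantity: 1.35 nM GST-NR2E3. Buffer or medium: pH 7.5 Tris-based buffer. Reagent: biotinylated RetCOR corepressor at 7 nM final. Schedule: 5 h at 4 °C. Detection: TR-FRET, emission read at 617 and 671 nm. Replicates: one well per compound, singlicate testing.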
NR2E3 ag-2: agonists of human NR2E3 nuclear receptor; Q9Y5X4; CHO-S Gal4-NCOR/VP16-NR2E3 two-hybrid, luciferase; inhibition of corepressor binding, % at 3.98 µM; actives 0.35% (n = 360,000); AID 602229;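 active = inhibition above the mean of all tested compounds plus 3 SD, cut at about 70% in these data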;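 note: higher means lower luciferase signal from less NR2E3 corepressor binding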
GalR3 antagonist: human GalR3 antagonism; AID 651719; inhibition, % at 3 µM; HEK293 GalR3-CNG cAMP membrane potential fluorescence; galR3 body fused to GalR1 C-terminus; O60755; actives 0.44% (n = 360,000);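 active = inhibition above the screen-wide average plus 3 SD, cut at about 13% in these data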;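 note: forskolin and galanin both at EC90 stimulate the cells; cAMP rise reported by CNG channel membrane potential dye signal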
Target sequence (O60755 1-299 limits assumed): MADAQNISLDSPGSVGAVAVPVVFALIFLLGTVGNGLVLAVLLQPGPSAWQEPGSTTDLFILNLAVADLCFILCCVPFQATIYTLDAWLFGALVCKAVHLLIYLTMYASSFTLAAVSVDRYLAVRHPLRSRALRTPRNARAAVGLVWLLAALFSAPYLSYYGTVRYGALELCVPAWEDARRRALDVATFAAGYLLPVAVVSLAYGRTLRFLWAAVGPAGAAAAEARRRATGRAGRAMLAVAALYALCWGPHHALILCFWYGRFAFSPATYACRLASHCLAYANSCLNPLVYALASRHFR
Hits are given with their value; i = inactive; nt = no result given; [ ] = remark or other dose. In the library only some 2.2% were active in any assay of this set; here they are far more common.

SMILES | FXN GAA850 act | V-ATPase pH | HIV Env fusion | NR2E3 ag-1 | NR2E3 ag-2 | GalR3 antagonist
O=S(=O)(Nc1nc(-c2sccc2Cl)cs1)c1cc(Cl)ccc1Cl | i | i | nt | i | 99 | nt
OCCN=C1CCCc2c1[nH]c1ccc(Cl)cc21 | i | i | 67 | i | i | i
CC(C)CC#Cc1ccc2c(c1)O[C@H](CN(C)C(=O)CN(C)C)[C@@H](C)CN([C@@H](C)CO)S2(=O)=O | nt | nt | i | nt | nt | nt
Cc1cccc(N2CN(Cc3cccnc3)CNC2=S)c1 | i | 16 | nt | i | i | i
CCc1c(C)c2ccc(O)c(CN(C)C)c2oc1=O | i | i | i | i | i | i
COc1ccc(NS(=O)(=O)c2cccc(NC(=O)c3ccc(S(=O)(=O)N4CCCCCC4)cc3)c2)cc1 | i | i | nt | i | 83 | nt
CO[C@H](CN(C)S(=O)(=O)c1ccc(Cl)cc1)[C@H](C)CN([C@H](C)CO)S(=O)(=O)c1cccc(Cl)c1 | nt | nt | 56[16.7 µM] | nt | nt | nt
CO[C@H](CN(C)S(=O)(=O)c1ccc(Cl)cc1)[C@H](C)CN([C@@H](C)CO)S(=O)(=O)c1cccc(Cl)c1 | nt | nt | 61[16.7 µM] | nt | nt | nt
CCOc1ccc(NS(=O)(=O)c2ccc(NC(=O)C3CC3)cc2)cc1 | i | i | i | i | i | i
CCC(=O)N(C)C[C@H]1Oc2cc(-c3ccccc3OC)ccc2S(=O)(=O)N([C@H](C)CO)C[C@@H]1C | nt | nt | i | nt | nt | nt
CC(C)NC(=O)Nc1ccc2c(c1)C(=O)N([C@H](C)CO)C[C@@H](C)[C@@H](CN(C)C(=O)CCC(F)(F)F)OCCCC[C@@H](C)O2 | nt | nt | 79[16.7 µM] | nt | nt | nt
C[C@@H]1CCCCO[C@@H](CN(C)C(=O)Nc2ccccc2)[C@H](C)CN([C@H](C)CO)C(=O)c2cc(NC(=O)CCC(F)(F)F)ccc2O1 | nt | nt | 66[16.7 µM] | nt | nt | nt
C[C@H](CO)N1C[C@H](C)[C@@H](CN(C)S(=O)(=O)c2ccc(Cl)cc2)Oc2ccc(NC(=O)NC3CCCCC3)cc2CC1=O | nt | nt | i | nt | nt | nt
C[C@@H](O)C#Cc1ccc2c(c1)O[C@H](CN(C)C(=O)C1CC1)[C@@H](C)CN([C@@H](C)CO)S2(=O)=O | nt | nt | i | nt | nt | nt
Fc1ccc2c(-c3cccc(C(F)(F)F)c3)c(-c3ccccc3)ncc2c1 | i | i | 69 | i | i | i
CCOc1ccc(OCc2ccc(C(=O)NN=Cc3ccc[nH]3)cc2)cc1 | i | i | nt | nt | i | 56
O=C(NCc1ccc2c(c1)OCO2)c1cc2c(s1)CSC2 | i | i | 61 | i | i | nt
COc1ccc(/C=C/C(=O)Nc2ccccc2)cc1S(=O)(=O)N1CCOCC1 | i | i | i | i | i | i
C[C@@H]1CCCCO[C@H](CN(C)C(=O)CCC(F)(F)F)[C@H](C)CN([C@@H](C)CO)C(=O)c2cc(N(C)C)ccc2O1 | nt | nt | i | nt | nt | nt
O=C(O)CSc1c(-c2ccccc2)[nH]c2ccccc12 | i | 17 | i | i | i | i
C[C@@H]1CN([C@@H](C)CO)C(=O)Cc2cc(NC(=O)CCCCCC(=O)Nc3ccccc3N)ccc2O[C@@H]1CN(C)S(=O)(=O)c1ccccc1 | nt | nt | i | nt | nt | nt
CC1(C)CC(=O)C=C(c2ccc(F)cc2OCc2ccccc2)C1 | i | i | 77 | i | i | i
Cc1noc(C)c1NC(=O)N(C)C[C@H]1OCCCC[C@H](C)Oc2ccc(NC(=O)NC3CCCCC3)cc2C(=O)N([C@@H](C)CO)C[C@@H]1C | nt | nt | i | nt | nt | nt
O=S(=O)(Nc1nc2ccccc2nc1Nc1cccc(S(=O)(=O)N2CCCCC2)c1)c1ccccc1 | i | i | 77 | i | i | i
COc1cccc(C2C(C(=O)c3ccc(C)o3)=C(O)C(=O)N2c2cc(C)on2)c1 (stereo not drawn) | i | i | i | i | i | i
SMILES | FXN GAA850 act | V-ATPase pH | HIV Env fusion | NR2E3 ag-1 | NR2E3 ag-2 | GalR3 antagonist
C[C@@H]1CN([C@@H](C)CO)S(=O)(=O)c2ccc(-c3ccc(C#N)cc3)cc2O[C@@H]1CN(C)C | nt | nt | i | nt | nt | nt
C[C@@H]1CN([C@@H](C)CO)C(=O)c2cc(C#CCN(C)C)cnc2O[C@H]1CN(C)C(=O)NC1CCCC1 | nt | nt | i | nt | nt | nt
COc1ccc(NC(=O)Nc2ccc3c(c2)C(=O)N([C@@H](C)CO)C[C@@H](C)[C@H](CN(C)Cc2ccc(Cl)c(Cl)c2)OCCCC[C@H](C)O3)cc1 | nt | nt | 60[16.7 µM] | nt | nt | nt
CCCOc1cccc(C2C(C(=O)c3ccco3)=C(O)C(=O)N2CCCn2ccnc2)c1 (stereo not drawn) | i | i | i | i | i | i
COc1cc2c(cc1OC)/C(=C/C(=O)c1ccc(F)cc1)NCC2 | i | i | i | i | i | 15
COc1ccc(OCc2cnc(Cl)s2)cc1 | 17 | i | nt | i | i | i
Cn1c(Cc2cccc3ccccc23)nnc1SCC(=O)N1CCN(c2ccccc2)CC1 | i | i | 63 | i | i | i
O=[N+]([O-])c1ccc(OCc2cnc(Cl)s2)cc1 | i | i | i | nt | i | i
COc1ccc(NC(=O)Nc2ccc3c(c2)C(=O)N([C@H](C)CO)C[C@H](C)[C@H](CN(C)C(=O)NC2CCCCC2)OCCCC[C@H](C)O3)cc1 | nt | nt | i | nt | nt | nt
COCC(=O)Nc1ccc2c(c1)C(=O)N(C)[C@H]1CC[C@H](CC(=O)NCCc3ccccc3)O[C@@H]1CO2 | nt | nt | i | nt | nt | nt
Cc1cc2nc(-c3ccccc3)c(Cc3cccc(F)c3)n2c(C)c1Br | nt | nt | 74 | nt | i | i
C[C@H]1CCCCO[C@H](CN(C)Cc2ccc(Cl)c(Cl)c2)[C@@H](C)CN([C@@H](C)CO)C(=O)c2cc(NC(=O)Nc3ccc(F)cc3)ccc2O1 | nt | nt | 72[16.7 µM] | nt | nt | nt
CO[C@@H]1CN(C)C(=O)c2cc(NS(=O)(=O)Cc3ccccc3)ccc2OC[C@H](C)NC[C@@H]1C | nt | nt | i | nt | nt | nt
CC1CCN(Cc2c(C(=O)N/N=C/c3cc(Br)ccc3O)nnn2-c2nonc2N)CC1 | i | i | 60 | i | i | i
Nc1nc(-c2ccc(Cl)cc2)nn1C(=O)c1cccnc1 | i | 20 | i | i | i | i
Cc1ccc(S(=O)(=O)N2CCCCC2)cc1NC(=O)CCNC(=O)c1ccc([N+](=O)[O-])cc1 | i | i | 59 | nt | i | i
Nc1[nH]nc2nc(N3CCOCC3)nc(-c3ccccc3)c12 | i | i | 67 | i | i | i
COc1ccc(/C(C)=N/NC(=O)c2cccc(S(=O)(=O)N3CCCC3)c2)c(O)c1 | i | i | 82 | i | i | i
CCN(CC)CCCn1c(=S)[nH]c2ncccc2c1=O | i | i | i | i | i | i
CCCC(=O)Nc1ccc(S(=O)(=O)N2CCC(c3nc4ccccc4[nH]3)CC2)cc1 | i | 20 | i | i | i | i
CCCCNC(=O)C1(C)CCC(=O)N1C1CCN(Cc2ccccc2)CC1 (stereo not drawn) | nt | nt | 64 | nt | i | i
Cc1ccc(S(=O)(=O)N2CCCCC2)cc1NC(=O)c1nn(C)c(=O)c2ccccc12 | i | i | 66 | nt | i | i
Cc1cc(C(=O)Nc2ccc3c(c2)C(=O)N(C)[C@H]2CC[C@@H](CC(=O)NCC(F)(F)F)O[C@H]2CO3)no1 | nt | nt | i | nt | nt | nt
C[C@@H]1CCCCO[C@@H](CN(C)Cc2ccc(Cl)c(Cl)c2)[C@H](C)CN([C@H](C)CO)C(=O)c2cc(NC(=O)NC3CCCCC3)ccc2O1 | nt | nt | 72[16.7 µM] | nt | nt | nt
CN(C)S(=O)(=O)n1cc(/C=C(\NC(=O)c2ccccc2F)C(=O)N2CCCCC2)c2ccccc21 | i | nt | i | nt | i | i
Cc1cc(Sc2nnc(/N=C/N(C)C)s2)c2ccccc2n1 | i | i | 56 | i | i | i
